Assay results taken from the EternaBench riboswitch data.

Tested on: MS2 coat protein
Assay: apparent Kd, MS2 coat protein; higher = weaker binding; RNA-MaP array; FMN 200 µM where present
Procedure, shortened: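 Stalled E. coli RNA polymerase transcribed the designs on Illumina sequencing-chip clusters. SNAP-549-labelled MS2 coat protein was titrated from 0.7 or 1.5 nM, doubling to 3 µM, without and then with constant ligand, in 100 mM Tris-HCl pH 7.5, 80 mM KCl, 4 mM MgCl2, BSA, DTT, yeast tRNA and Tween-20. Per-cluster binding curves were fitted to green signal normalised to red-channel RNA signal and control-cluster median Fmax. The apparent Kd is the median of the filtered fits.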

[1] = designed as: OFF switch for flavin mononucleotide, no ligand
[2] = ligand present: flavin mononucleotide, designed as: OFF switch for flavin mononucleotide
[3] = designed as: ON switch for flavin mononucleotide, no ligand
[4] = ligand present: flavin mononucleotide, designed as: ON switch for flavin mononucleotide

Row | Sequence | apparent Kd [1] | apparent Kd [2] | apparent Kd [3] | apparent Kd [4]
1 | UGAUAGGACAGAGGAUAUACGGAUAGGAUCUACUAUCAAACAGGUCCUACAUGAGGAUCACCCAUGUAGAAGGCUGUCCUAUCU | 22.9 nM | 111 nM | – | –
2 | UGAUCGAAAGAUCAUAGAUUCUGCUAGGAUAUGCAGAAGUUUCGAUUUACAUGAGGAUCACCCAUGUAGAAGGAGUAGAGUCUA | 6.12 nM | 6.54 nM | – | –
3 | AGCUAGUCAGGAUAUACAAACAUGUCGAGAGACGUGAAGGGACAUGAGGAUCACCCAUGUAGAAGGGACUAGCA | 59 nM | 234 nM | – | –
4 | UGAAAUCAUGUAGGAUAUGCAUGGCGAAGCUACGCAGAAGGACAUGAGGAUCACCCAUGUUCUAGCUACCGAGUUCGGUGGCAA | 21.3 nM | 127 nM | – | –
5 | CGGCAAUGACGAGGAUAUAGACAUGAGGAUCACCCAUGUAACAGUAUUACAGGGCGUCUUCUCAGCUAGAAGGCGUUCUAUGCC | 37.3 nM | 88.4 nM | – | –
6 | UGACGGAGCAGAGGAUAUACAUGAGGAUCACCCAUGUAAAUGAAAGAUAGCAGCAAAGCUGCAAUGUAGAAGGCUGCUCCGUCA | 29.8 nM | 84.9 nM | – | –
7 | ACUAUACGAGGAUAUACUGACGGGCCUCGGGCGUCCCUGAGACAUGAGGAUCACCCAUGUAGAAGGCGUAUACU | 38.4 nM | 216 nM | – | –
8 | CCUCAACAGUAGGAUAUCAUAUAACUAUUGUGAUGAGAAGGACUGACAUGAGGAUCACCCAUGUUAACGUGAUA | 18 nM | 24.9 nM | – | –
9 | GUUUUCGCAUGAGGAUAUGCUCGCAUUUCAAGAGCAGAAGGUAUGUCUAUAGACAUGAGGAUCACCCAUGUAUCUAACUUUGAA | – | – | 352 nM | 65 nM
10 | GUCUUUUUACAGAAGGUGUUUAACAUGAGGAUCACCCAUGUAUAUAUGGUUAAAUUUGAUAAUAACAAGGAUAUGUACUAAUCA | – | – | 53.4 nM | 46.4 nM
11 | UAAUAAAGCAGUGUAUUAAGAUCACAUGAGGAUCACCCAUGUAAGGAUAUGAGCAGAAAAUCUGCUCAGAAGGUACGAACACUG | 9.51 nM | 32.4 nM | – | –
12 | GGUAGAGAGCAGGAUAUCUUGGGUAAGUAUUGUAGAGAAGGGCUCACAUGAGGAUCACCCAUGUGGUCCAAGAU | 13.9 nM | 29.8 nM | – | –
13 | AAAAUGUGAGGAUAUCACGGAGCUCCGCGUGACGGAGCUCCUGAGAAGGCACAUGAGGAUCACCCAUGUCCUGU | 51.3 nM | 316 nM | – | –
14 | AAGCAUUGGCUUCUCAUCUACAUGAGGAUCACCCAUGUCGGGAGAAGGAGGCUUUGACGACUAGCCUAGGAUAUCCUAACGUGC | 5.65 nM | 6.15 nM | – | –
15 | AAAACAUGAGGAUCACCCAUGUAAAUAUCGGUUAAUUGUUGUGAGGAUAUACUAAAUUUUAAGAAGUAGAAGGCACUGGGUACA | – | – | – | 23.9 nM
16 | AAUAUAAAGAGCUGGUAAAACUCGACAUGAGGAUCACCCAUGUAGGAUAUCAGCACGAUAAGUGCUGAGAAGGACAUCCAGCUC | 15.4 nM | 17.6 nM | – | –
17 | UUGGACGUCGUAGGAUAUGUAGGAUAUUCCUACAUGAGGAUCACCCAUGUUGACAUGGAAGAAGGACAGAAGGACGAAGUCCAU | – | – | 261 nM | 4.54 nM
18 | UGGUCCCAGCGUUUGCUGGCCGCUCCAGAAGGCGAUCCAACAUGAGGAUCACCCAUGUCACCGAUCGAGGAUAUGGUUAAGGAU | – | – | 242 nM | 25.4 nM
19 | GUAUGGAGGGAGAAGGGCUAGGAGGUCCAGCUUAUGUGUGUUGCAACAUGAGGAUCACCCAUGUAGCAGGAUAUCCCUUGUACA | 44.4 nM | 242 nM | – | –
20 | AGGGAUAAAGGAUAUACAUGAGGAUCACCCAUGUUGAGGAAGGUUAGAGGUGGCGAUAGUAGAAGGUUAGGUAG | 89.2 nM | 54.7 nM | – | –
21 | GGGACUCAAAGAGUACCAAUACGAACAUGAGGAUCACCCAUGUAGGAUAUGCUACUCAAAGAGUAGCAGAAGGACAUGUGCCUA | 15.3 nM | 82.2 nM | – | –
22 | AUUAUAUAGAUAGGAUAUAGAAUAUUAUUUUAACAUGAGGAUCACCCAUGUAACCUUAUGUGUAGCUAGAAGGAUCAUUUAUUA | 80.3 nM | 113 nM | – | –
23 | GUUCUUCCUGUAAGGAUAUCCAUGUAUCAAAGUAUGGAGAAGGUACAUGAGGAUCACCCAUGUCACCCGCGUUA | 22.8 nM | 49.6 nM | – | –
24 | UUGGACGUCGUAGGAUAUGUGGGAUAUUCCUACAUGAGGAUCACCCAUGUUGACAUGGAAGAAGGACAGAAGGACGAUGUCCAU | – | – | 31.1 nM | 5.52 nM
25 | GCUGUCGCAUGAGGAUAUGGUCAGGUUUCCUGACCAGAAGGCAUGUCAAUAGACAUGAGGAUCACCCAUGUAGUAAAGACAGCA | – | – | 447 nM | 36.4 nM
26 | UGAUAGGACAGAGGAUAUACAUGCUAGAGAUACUAGCUAAAUUUCCUCACAUGAGGAUCACCCAUGUAGAAGGCUGUCCUAUCU | 19.4 nM | 378 nM | – | –
27 | GCUGGAAAAGGAUAUACAUAACGUGCGUCAGCACGAGGCCUACAUGAGGAUCACCCAUGUAGAAGGUUUCCAGC | 17.1 nM | 25.9 nM | – | –
28 | AUUUAAAAGUCAGGAUAUGGUAGAUUAUUCUUAUCAGAAGGGAUUAUUAUACUCAAGUACAUGAGGAUCACCCAUGUUAAAUCA | – | – | 18.1 nM | 10.2 nM
